The results in this text go back to ChEMBL document CHEMBL1153377, “8-Bromo-9-alkyl adenine derivatives as tools for developing new adenosine A2A and A2B receptors ligands” (Bioorg Med Chem, 2009).

The term Ki denotes a measure of affinity in units of concentration, obtained from inhibition or displacement.

Some results are limits rather than exact numbers.

One test has as its target T1, Adenosine receptor A2b (Homo sapiens, UniProt P29275).
T1 sequence (P29275 whole entry): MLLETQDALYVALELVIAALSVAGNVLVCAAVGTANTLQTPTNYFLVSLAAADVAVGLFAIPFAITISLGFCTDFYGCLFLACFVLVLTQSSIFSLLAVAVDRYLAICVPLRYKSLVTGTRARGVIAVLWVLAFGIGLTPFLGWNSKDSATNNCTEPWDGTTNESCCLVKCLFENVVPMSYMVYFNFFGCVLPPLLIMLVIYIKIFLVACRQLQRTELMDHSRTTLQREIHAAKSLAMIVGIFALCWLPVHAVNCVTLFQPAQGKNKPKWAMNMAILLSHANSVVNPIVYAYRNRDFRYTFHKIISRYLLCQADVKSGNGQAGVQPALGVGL
The test is described as follows: Antagonist activity at human adenosine A2B receptor expressed in CHO cells assessed as inhibition of NECA-stimulated adenylyl cyclase activity. The class given is functional, cell-based. The procedure, abridged:
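Membranes from CHO cells stably transfected with human A2B receptor, prepared by a single high-speed centrifugation of the homogenate, resuspended in 50 mM Tris/HCl pH 7.4 and used at once. Inhibition of NECA-stimulated adenylyl cyclase activity measured; IC50 converted to Ki by Cheng-Prusoff equation.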

The target of a further test is Adenosine receptor A2a (Homo sapiens, UniProt P29274). The test is described as follows: Displacement of [3H]NECA from human adenosine A2A receptor expressed in CHO cells. The format is cell-based. The essentials: (§1)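 CHO cells stably expressing human receptor; membranes from a two-step spin (1000 g, then 100,000 g), resuspended in binding buffer, stored -80 °C. Competition with [3H]NECA at 30 nM (A2A) or 10 nM (A3); nonspecific binding defined with […]. Ki derived from competition experiments.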
For orientation: Displacement assays read how much labelled ligand stays bound in the presence of the test substance.

The target of a further test is T2, Adenosine receptor A3 (Homo sapiens, UniProt P0DMS8).
T2 sequence (P0DMS8 whole entry): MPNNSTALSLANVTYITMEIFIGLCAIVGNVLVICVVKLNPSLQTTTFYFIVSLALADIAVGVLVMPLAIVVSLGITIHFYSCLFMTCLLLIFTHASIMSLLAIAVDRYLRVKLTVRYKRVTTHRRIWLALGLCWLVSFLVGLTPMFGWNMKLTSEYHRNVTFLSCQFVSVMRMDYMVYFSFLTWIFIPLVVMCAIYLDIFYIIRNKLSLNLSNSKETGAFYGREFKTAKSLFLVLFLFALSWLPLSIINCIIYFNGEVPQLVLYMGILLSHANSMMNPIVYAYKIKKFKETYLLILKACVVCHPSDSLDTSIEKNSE
The experiment in a line: Displacement of [3H]NECA from human adenosine A3 receptor expressed in CHO cells. The class given is cell-based. The procedure, abridged:
as §1

A further test addresses T3, Adenosine receptor A1 (Homo sapiens, UniProt P30542).
T3 sequence (P30542 whole entry): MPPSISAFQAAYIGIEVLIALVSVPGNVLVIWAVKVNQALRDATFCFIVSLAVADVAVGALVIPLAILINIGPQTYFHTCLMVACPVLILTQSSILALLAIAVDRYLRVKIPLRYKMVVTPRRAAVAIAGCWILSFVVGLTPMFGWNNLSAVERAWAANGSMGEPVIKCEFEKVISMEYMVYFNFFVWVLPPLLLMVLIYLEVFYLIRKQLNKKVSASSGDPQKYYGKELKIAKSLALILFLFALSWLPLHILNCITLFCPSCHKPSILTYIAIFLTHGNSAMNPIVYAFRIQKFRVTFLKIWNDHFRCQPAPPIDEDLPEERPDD
The experiment in a line: Displacement of [3H]CCPA from human adenosine A1 receptor expressed in CHO cells. The format is cell-based. The essentials:
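Membranes from CHO cells stably expressing human A1 receptor (1000 g spin to clear nuclei, then 100,000 g pellet, stored -80 °C in binding buffer). Competition binding with 1 nM [3H]CCPA; nonspecific binding defined with 1 mM theophylline. Ki calculated from competition curves.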

Sequence of Adenosine receptor A2a (P29274 whole entry): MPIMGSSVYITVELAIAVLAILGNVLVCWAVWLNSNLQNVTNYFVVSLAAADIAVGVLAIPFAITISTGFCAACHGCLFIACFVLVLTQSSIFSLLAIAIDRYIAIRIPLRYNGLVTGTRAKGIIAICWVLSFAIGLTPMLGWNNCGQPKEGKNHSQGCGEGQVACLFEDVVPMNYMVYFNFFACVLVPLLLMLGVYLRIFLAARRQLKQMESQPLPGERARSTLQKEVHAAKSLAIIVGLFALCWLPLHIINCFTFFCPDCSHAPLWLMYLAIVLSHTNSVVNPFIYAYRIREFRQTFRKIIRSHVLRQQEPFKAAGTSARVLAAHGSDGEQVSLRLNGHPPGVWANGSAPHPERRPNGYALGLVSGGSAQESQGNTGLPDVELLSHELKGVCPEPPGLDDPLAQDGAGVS

In the case of `Nc1ncnc2c1ncn2C1CCCC1`, the Ki on Adenosine receptor A2b is greater than 30 µM; on Adenosine receptor A2a, 1.8 µM; at Adenosine receptor A3, 13 µM; at Adenosine receptor A1 it was 10 µM.
On the same counts, the results for `CCn1cnc2c(N)ncnc21` are greater than 30 µM, 2.2 µM, greater than 100 µM and 7.4 µM.
The matching figures for `Nc1ncnc2c1ncn2CCCO`: greater than 30 µM, 3.9 µM, greater than 100 µM and greater than 100 µM.
Take `CC(C)n1c(Br)nc2c(N)ncnc21`: the Ki at Adenosine receptor A2b worked out at 1.1 µM; on Adenosine receptor A2a, 0.074 µM; at Adenosine receptor A3 it was 15 µM; at Adenosine receptor A1, 0.83 µM.
On the same counts, the results for `Nc1ncnc2ncn(CCCO)c12` are greater than 30 µM, greater than 100 µM, greater than 100 µM and greater than 100 µM.
The matching figures for `CC(C)n1cnc2ncnc(N)c21`: greater than 30 µM, 12 µM, greater than 100 µM and 20 µM.
With `CCCn1cnc2ncnc(N)c21`, the Ki on Adenosine receptor A2b is greater than 30 µM; on Adenosine receptor A2a, 18 µM; on Adenosine receptor A3, greater than 100 µM; at Adenosine receptor A1, greater than 100 µM.
In the case of `Cn1cnc2ncnc(N)c21`, the Ki at Adenosine receptor A2b was greater than 30 µM; at Adenosine receptor A2a, greater than 100 µM; on Adenosine receptor A3 it was greater than 100 µM; on Adenosine receptor A1, greater than 100 µM.
Turning to `CCCCn1cnc2c(N)ncnc21`, the Ki at Adenosine receptor A2b was greater than 30 µM; at Adenosine receptor A2a, 7.8 µM; at Adenosine receptor A3 it was greater than 100 µM; at Adenosine receptor A1, greater than 100 µM.
`Nc1ncnc2c1nc(Br)n2C1CCCC1`: the Ki at Adenosine receptor A2b turned out to be 0.86 µM; on Adenosine receptor A2a, 1.9 µM; at Adenosine receptor A3, 4.2 µM; on Adenosine receptor A1, 1 µM.
On the same counts, the results for `CCn1cnc2ncnc(N)c21` are greater than 30 µM, 30 µM, greater than 100 µM and greater than 100 µM.
On the same counts, the results for `Nc1ncnc2c1ncn2C1CCC1` are 17 µM, 4.8 µM, 33 µM and 8.7 µM.
On the same counts, the results for `CCC(C)n1cnc2c(N)ncnc21` (stereo unspecified) are 19 µM, 16 µM, greater than 100 µM and 34 µM.
For the compound `Nc1ncnc2ncn(CCO)c12`, the Ki on Adenosine receptor A2b is greater than 30 µM; on Adenosine receptor A2a, greater than 100 µM; at Adenosine receptor A3, greater than 100 µM; on Adenosine receptor A1 it was greater than 100 µM.
As to `CCn1c(Br)nc2c(N)ncnc21`, the Ki at Adenosine receptor A2b stood at 0.84 µM; at Adenosine receptor A2a it was 0.052 µM; on Adenosine receptor A3 it was 28 µM; at Adenosine receptor A1, 0.28 µM.
The matching figures for `Nc1ncnc2c1ncn2C1CC1`: greater than 30 µM, 2.3 µM, greater than 100 µM and greater than 100 µM.
As to `CC(C)Cn1cnc2ncnc(N)c21`, the Ki at Adenosine receptor A2b was greater than 30 µM; at Adenosine receptor A2a, greater than 100 µM; at Adenosine receptor A3 it was greater than 100 µM; on Adenosine receptor A1, greater than 100 µM.
`Nc1ncnc2c1nc(Br)n2CCO`: the Ki on Adenosine receptor A2b is 2.8 µM; at Adenosine receptor A2a, 0.62 µM; on Adenosine receptor A3 it was greater than 100 µM; at Adenosine receptor A1 it was 1.5 µM.
The matching figures for `CC(C)Cn1c(Br)nc2c(N)ncnc21`: 4.2 µM, 6 µM, 15 µM and 4.9 µM.
As to `Nc1ncnc2c1nc(Br)n2C1CCCCCC1`, the Ki on Adenosine receptor A2b is greater than 30 µM; at Adenosine receptor A2a it was greater than 100 µM; on Adenosine receptor A3, greater than 100 µM; on Adenosine receptor A1, greater than 100 µM.
Take `Nc1ncnc2ncn(CC(O)CO)c12` (stereo unspecified): the Ki on Adenosine receptor A2b is greater than 30 µM; on Adenosine receptor A2a, greater than 100 µM; at Adenosine receptor A3, greater than 100 µM; at Adenosine receptor A1 it was greater than 100 µM.
For `CCCn1cnc2c(N)ncnc21`, the Ki at Adenosine receptor A2b was 1.7 µM; on Adenosine receptor A2a it was 9.6 µM; on Adenosine receptor A3, no less than 100 µM; on Adenosine receptor A1, 9.4 µM.
Consider `CCC(C)n1cnc2ncnc(N)c21` (stereo unspecified), for which the Ki at Adenosine receptor A2b is greater than 30 µM; at Adenosine receptor A2a, greater than 100 µM; on Adenosine receptor A3, greater than 100 µM; on Adenosine receptor A1 it was greater than 100 µM.
As to `Nc1ncnc2c1nc(Br)n2CCCO`, the Ki at Adenosine receptor A2b was determined as 5.1 µM; at Adenosine receptor A2a, 0.085 µM; at Adenosine receptor A3, 3.2 µM; at Adenosine receptor A1, 1 µM.
On the same counts, the results for `CC(O)Cn1cnc2ncnc(N)c21` (stereo unspecified) are greater than 30 µM, greater than 100 µM, greater than 100 µM and greater than 100 µM.
`CC(O)Cn1c(Br)nc2c(N)ncnc21` (stereo unspecified): the inhibitory constant (Ki) was 0.64 µM on Adenosine receptor A2b, 1.1 µM at Adenosine receptor A2a, no less than 100 µM on Adenosine receptor A3 and 2.9 µM on Adenosine receptor A1.
The matching figures for `CC(C)Cn1cnc2c(N)ncnc21`: greater than 30 µM, greater than 100 µM, greater than 100 µM and greater than 100 µM.
The matching figures for `CC(O)Cn1cnc2c(N)ncnc21` (stereo unspecified): greater than 30 µM, 3.1 µM, greater than 100 µM and 29 µM.
The matching figures for `CCCCn1c(Br)nc2c(N)ncnc21`: 5.6 µM, 0.73 µM, greater than 100 µM and 3.2 µM.
For `CCCn1c(Br)nc2c(N)ncnc21`, the Ki was 0.2 µM on Adenosine receptor A2b, 0.3 µM on Adenosine receptor A2a, no less than 100 µM at Adenosine receptor A3 and 1.1 µM at Adenosine receptor A1.
The matching figures for `C=CCn1c(Br)nc2c(N)ncnc21`: 4.6 µM, 0.73 µM, 20 µM and 8.4 µM.
The matching figures for `C=CCCn1c(Br)nc2c(N)ncnc21`: greater than 30 µM, 1.6 µM, greater than 100 µM and 4.9 µM.
The matching figures for `CCC(C)n1c(Br)nc2c(N)ncnc21` (stereo unspecified): 1.2 µM, 0.39 µM, 15 µM and 3.1 µM.
For the compound `Cn1c(Br)nc2c(N)ncnc21`, the Ki on Adenosine receptor A2b is 0.72 µM; on Adenosine receptor A2a, 0.12 µM; on Adenosine receptor A3, greater than 100 µM; on Adenosine receptor A1, 0.57 µM.
Turning to `C=CCCn1cnc2c(N)ncnc21`, the Ki on Adenosine receptor A2b was greater than 30 µM; at Adenosine receptor A2a, 8.5 µM; at Adenosine receptor A3, greater than 100 µM; at Adenosine receptor A1, greater than 100 µM.
Turning to `Nc1ncnc2c1nc(Br)n2C1CCC1`, the Ki at Adenosine receptor A2b was found to be 4.1 µM; on Adenosine receptor A2a, 0.66 µM; at Adenosine receptor A3 it was 6.2 µM; on Adenosine receptor A1 it was 2.2 µM.
On the same counts, the results for `Nc1ncnc2c1nc(Br)n2C1CCCCC1` are greater than 30 µM, 15 µM, 11 µM and 4.6 µM.
On the same counts, the results for `Nc1ncnc2c1ncn2C1CCCCCC1` are greater than 30 µM, 11 µM, greater than 100 µM and greater than 100 µM.
The matching figures for `Nc1ncnc2c1ncn2C1CCCCC1`: greater than 30 µM, greater than 100 µM, greater than 100 µM and greater than 100 µM.
Regarding `Nc1ncnc2nc(Br)[nH]c12`, the Ki is greater than 30 µM at Adenosine receptor A2b, 3.2 µM at Adenosine receptor A2a, greater than 10 µM on Adenosine receptor A3 and 33 µM at Adenosine receptor A1.
Take `Cn1cnc2c(N)ncnc21`: the values for the Ki on Adenosine receptor A2b, at Adenosine receptor A3 and at Adenosine receptor A1 were greater than 30 µM, greater than 100 µM and 12 µM, respectively.
`CC(C)n1cnc2c(N)ncnc21`: the Ki at Adenosine receptor A2b is 16 µM; on Adenosine receptor A2a, 4.1 µM; on Adenosine receptor A3, greater than 100 µM; on Adenosine receptor A1, 4.3 µM.
On the same counts, the results for `Nc1ncnc2c1ncn2CCO` are greater than 30 µM, 11 µM, greater than 100 µM and 29 µM.
